This passage reports residual activity and Ki results from ChEMBL document CHEMBL1158443, “Discovery of novel lipophilic inhibitors of OXA-10 enzyme (class D beta-lactamase) by screening amino analogs and homologs of citrate and isocitrate” (Bioorg Med Chem Lett, 2009).

In assay [1] the target is Beta-lactamase OXA-10 (Pseudomonas aeruginosa) (UniProt P14489). As to the kind of experiment: Inhibition of Pseudomonas aeruginosa OXA10 beta-lactamase assessed as residual activity at 100 uM at pH 7 using phosphate buffer by spectrophotometry; values are per cent of control.
Beta-lactamase OXA-10 (Pseudomonas aeruginosa), sequence (P14489 whole entry): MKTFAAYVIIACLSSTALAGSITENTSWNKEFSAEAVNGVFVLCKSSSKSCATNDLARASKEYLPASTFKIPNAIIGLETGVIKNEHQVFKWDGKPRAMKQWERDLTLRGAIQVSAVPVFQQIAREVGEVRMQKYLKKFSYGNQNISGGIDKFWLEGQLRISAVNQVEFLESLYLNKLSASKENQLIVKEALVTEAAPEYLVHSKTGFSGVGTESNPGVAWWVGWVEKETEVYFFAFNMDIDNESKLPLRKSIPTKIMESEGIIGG
Assay [2] deals with T1, Beta-lactamase OXA-10 (Pseudomonas aeruginosa, UniProt P14489). Kind of assay: Competitive inhibition of Pseudomonas aeruginosa OXA10 beta-lactamase at pH 7. A digest of the protocol:
(§1)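 Ki came from plotting v0/vi against inhibitor concentration. v0/vi is the ratio of nitrocefin hydrolysis rates without and with inhibitor, monitored spectrophotometrically at 482 nm. Enzyme (1-100 nM) was preincubated with inhibitor for 30 min at 37 °C in the buffer for the stated pH.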

For a further assay, the system named is Bacillus cereus. As to the kind of experiment: Inhibition of Bacillus cereus BC2 beta-lactamase assessed as residual activity at 100 uM at pH 5 using acetate buffer by spectrophotometry; values are per cent of control.
The target in assay [3] is T1, Beta-lactamase OXA-10. Kind of assay: Inactivation of Pseudomonas aeruginosa OXA10 beta-lactamase at pH 7.
Assay [4] has as its target Beta-lactamase (Bacillus licheniformis) (UniProt P00808). Kind of assay: Inhibition of Bacillus licheniformis BS3 beta-lactamase assessed as residual activity at 100 uM at pH 7 using phosphate buffer by spectrophotometry; values are per cent of control.
Assay [5] is described as follows: Inhibition of TEM1 beta-lactamase assessed as residual activity at 100 uM at pH 7 using phosphate buffer by spectrophotometry; values are per cent of control.
Assay [6] can be described thus: Competitive inhibition of TEM1 beta-lactamase at pH 5. Summed up: as §1
Assay [7] has as its target Beta-lactamase VIM-4 (Pseudomonas aeruginosa) (UniProt Q8KRJ3). Kind of assay: Inhibition of Pseudomonas aeruginosa VIM4 beta-lactamase assessed as residual activity at 100 uM at pH 7 using HEPES buffer by spectrophotometry; values are per cent of control.
Assay [8] deals with Beta-lactamase (Enterobacter cloacae) (UniProt P05364). As to the kind of experiment: Inhibition of Enterobacter cloacae P99 beta-lactamase assessed as residual activity at 100 uM at pH 7 using phosphate buffer by spectrophotometry; values are per cent of control.
Beta-lactamase (Enterobacter cloacae), sequence (P05364 21-381 limits assumed): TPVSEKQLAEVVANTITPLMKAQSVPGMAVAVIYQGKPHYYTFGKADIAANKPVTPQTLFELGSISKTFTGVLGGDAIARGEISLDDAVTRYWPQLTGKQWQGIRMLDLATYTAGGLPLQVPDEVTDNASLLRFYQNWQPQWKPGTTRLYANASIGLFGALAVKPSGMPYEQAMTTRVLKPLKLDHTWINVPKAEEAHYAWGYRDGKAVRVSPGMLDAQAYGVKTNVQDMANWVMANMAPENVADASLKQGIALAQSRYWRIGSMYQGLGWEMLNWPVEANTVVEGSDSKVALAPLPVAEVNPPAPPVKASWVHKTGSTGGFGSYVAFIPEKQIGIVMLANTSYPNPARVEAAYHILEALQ

Beta-lactamase (Bacillus licheniformis), sequence (P00808 whole entry): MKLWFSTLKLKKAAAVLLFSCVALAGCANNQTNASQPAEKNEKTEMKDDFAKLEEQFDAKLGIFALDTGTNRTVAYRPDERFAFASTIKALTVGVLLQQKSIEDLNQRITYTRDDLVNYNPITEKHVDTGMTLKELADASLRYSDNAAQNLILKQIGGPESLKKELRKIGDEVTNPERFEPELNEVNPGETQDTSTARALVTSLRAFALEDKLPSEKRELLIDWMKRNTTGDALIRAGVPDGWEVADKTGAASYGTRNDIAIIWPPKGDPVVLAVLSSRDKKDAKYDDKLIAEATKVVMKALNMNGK
T1 sequence (P14489 whole entry): as the sequence (P14489 whole entry) above

Regarding `O=C(COc1ccccc1)NC(CC(=O)OCc1ccccc1)(CC(=O)OCc1ccccc1)C(=O)OCc1ccccc1`, the residual activity (usually the share of the control activity or signal that is left under treatment) in [1] amounted to 10%. For the same compound, the Ki on Beta-lactamase OXA-10 [2] was 20 µM.
In the case of `NC(CC(=O)OCc1ccccc1)(CC(=O)OCc1ccccc1)C(=O)OCc1ccccc1`, the residual activity with Bacillus cereus is 90%; in assay [1], 10%; in assay [4], 100%; in assay [5] it was 100%. At Beta-lactamase OXA-10 [3], the Ki came to 95 µM.
`NC(CC(=O)O)(CC(=O)O)C(=O)O` showed a Ki in assay [6] of 150 µM. The residual activity in [7] worked out at 100%; in [4], 88%; in [5], 95%; in assay [8] it was 81%.
